Results as given in BindingDB's records for doi:10.1021/np800732n (National Cancer Institute-Frederick, 2010).

Target: Transcription factor Jun (Homo sapiens, UniProt P05412)
Experiment: Inhibition of TPA-induced AP1 transfected in HEK293 cells assessed as inhibition of […] reporter activity treated 1 hr before TPA stimulation measured after 18 hrs by luciferase reporter gene assay
Procedure, shortened: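 HEK293 cells were grown in DMEM with 10% FBS at 37 °C and 5% CO2. They were transiently transfected with a luciferase reporter (0.1 µg/well); reporters were AP-1 (four TRE consensus copies from GCN4), NF-κB (five responsive-element copies) or SRE. After 24 h, medium went to DMEM with 0.2% FBS. Cells were pretreated 1 h with compound or DMSO, then given TPA 10 ng/mL for 18 h. Firefly luciferase was read from passive-lysis lysates, TPA alone = 100%, in quadruplicate.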

Chain of Transcription factor Jun (P05412 whole entry): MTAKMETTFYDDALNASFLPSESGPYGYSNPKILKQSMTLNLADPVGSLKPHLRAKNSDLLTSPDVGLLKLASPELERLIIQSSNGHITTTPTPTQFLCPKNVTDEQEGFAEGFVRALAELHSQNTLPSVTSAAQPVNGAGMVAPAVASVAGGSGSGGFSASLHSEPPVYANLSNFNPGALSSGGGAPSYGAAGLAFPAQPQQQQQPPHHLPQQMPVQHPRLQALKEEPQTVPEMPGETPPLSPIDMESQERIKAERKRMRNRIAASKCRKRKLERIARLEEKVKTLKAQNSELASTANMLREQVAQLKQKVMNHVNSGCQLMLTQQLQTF

IC50 [µM] | Structure (SMILES)
0.071 | CC(C)=CC(=O)O[C@@H]1[C@H]2C(C)=C[C@H](O)[C@@H](O)[C@]2(C)[C@H]2[C@]3(O)OC[C@@]24[C@@H]1OC(=O)C[C@H]4[C@@H](C)[C@H]3O [6R-senecionylchaparrin]
0.032 | CCC(C)C(=O)O[C@H]1C(=O)O[C@@H]2C[C@H]3C(C)CC(=O)C(=O)[C@]3(C)[C@H]3[C@]4(O)OC[C@]32[C@@H]1[C@@H](C)[C@H]4O (stereo partly drawn)

Structure (SMILES) | IC50 [µM]
CC[C@](C)(O)C(=O)O[C@H]1C(=O)O[C@@H]2C[C@H]3C(C)CC(=O)C(=O)[C@]3(C)[C@H]3[C@@]4(O)OC[C@]32[C@@H]1[C@@H](C)[C@H]4O (stereo partly drawn) [NSC-14975] | 0.04
